Values belong to the compound of their own block, whether it stands above or below them. Active and inactive are the calls of the source. The rule behind the calls is not given here.
Assays:
[1] = tested on: Rattus norvegicus; test: Oral dose necessary to produce an excretion of 2 mequiv of Na+/kg in the rat urine in the 4-h period after peroral administration; type: ADME, organism-based; settings: in vivo
Procedure, shortened: (§1)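 Rats dosed orally. Urinary Na⁺ was measured over the 4 h after dosing. ED₂ is the oral dose (mg/kg) giving excretion of 2 mequiv Na⁺/kg in that period.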

[2] = tested on: Rattus norvegicus; test: Oral dose necessary to produce an excretion of 2 mequiv of Na+/kg in the rat urine in the 4-h period after peroral administration; inactive; type: ADME, organism-based; settings: in vivo; procedure, shortened: as §1
[3] = organism: Canis familiaris; test: Relative amount of acid ([4-(3-Aminomethyl-4-hydroxy-benzoyl)-2,3-dichloro-phenoxy]-acetic acid;) appearing in dog plasma was reported; type: functional, Canis lupus familiaris
[4] = Dose required for 50% inhibition of chloride transport in frog cornea was evaluated; type: functional
[5] = tested on: Canis familiaris; test: Oral dose in mg/kg necessary to produce an excretion of 5 mequiv of Na+/kg in the dog urine during 6-h period after dosing; settings: in vivo
[6] = tested on: Rattus norvegicus; test: Oral dose necessary to produce an excretion of 2 mequiv of Na+/kg in the rat urine in the 4-h period after peroral administration; Inactive; type: ADME, organism-based; settings: in vivo; procedure, shortened: as §1
[7] = tested on: frog; test: Dose required for 50% inhibition of chloride transport in frog cornea was evaluated; No inhibition; type: functional, tissue-based

Structure (SMILES): CCOC(=O)C(C)(C)Oc1ccc(C(=O)c2ccc(O)c(CN)c2)c(Cl)c1Cl.Cl
ED2 [2]: Not Active

Structure (SMILES): Cl.NCc1cc(C(=O)c2ccc(OCC(N)=O)c(Cl)c2Cl)ccc1O
ED2 [1]: 17 mg/kg
Relative amount [3]: 67%
IC50 [4]: 16.5 µM
ED5 [5]: 0.7 mg/kg

Structure (SMILES): Cl.NCc1cc(C(=O)c2ccc(OCC(=O)O)c(Cl)c2Cl)ccc1O
ED2 [6]: Not Active
IC50 [4]: 8.4 µM
ED5 [5]: 0.71 mg/kg

Structure (SMILES): CCOC(=O)CCCOc1ccc(Oc2ccc(O)c(CN)c2)c(Cl)c1Cl.Cl
ED2 [1]: 13.5 mg/kg

Structure (SMILES): CCOC(=O)Cc1ccc(Oc2ccc(O)c(CN)c2)c(Cl)c1Cl.Cl
ED2 [1]: 21.5 mg/kg

Structure (SMILES): Cl.NCCOc1ccc(C(=O)c2ccc(O)c(CN)c2)c(Cl)c1Cl
ED2 [1]: 16.2 mg/kg
Relative amount [3]: 25%
Inhibition [7]: inactive
ED5 [5]: 8 mg/kg

Structure (SMILES): CCOC(=O)C1Cc2cc(C(=O)c3ccc(O)c(CN)c3)c(Cl)c(Cl)c2O1 (stereo unspecified)
ED2 [1]: 0.11 mg/kg

More lines, main results first:

ED2 [1]: 19.5 mg/kg
Structure (SMILES): CCOC(=O)C(C)Oc1ccc(C(=O)c2ccc(O)c(CN)c2)c(Cl)c1Cl.Cl (stereo unspecified)

ED2 [1]: 28.5 mg/kg
Structure (SMILES): CC(=O)COc1ccc(C(=O)c2ccc(O)c(CN)c2)c(Cl)c1Cl.Cl

ED2 [1]: 2.5 mg/kg
IC50 [4]: 14.6 µM
ED5 [5]: 1 mg/kg
Structure (SMILES): CCOC(=O)COc1ccc(C(=O)c2ccc(O)c(CN)c2)c(Cl)c1Cl.Cl
Relative amount [3]: 100%

ED2 [6]: Not Active
Structure (SMILES): Cl.N#CCOc1ccc(C(=O)c2ccc(O)c(CN)c2)c(Cl)c1Cl

ED2 [6]: Not Active
Structure (SMILES): CCOC(=O)c1ccc(Oc2ccc(O)c(CN)c2)c(Cl)c1Cl.Cl

ED2 [6]: Not Active
Structure (SMILES): COc1ccc(C(=O)c2ccc(O)c(CN)c2)c(Cl)c1Cl.Cl

ED2 [1]: 0.8 mg/kg
Structure (SMILES): CCOC(=O)COc1ccc(Oc2ccc(O)c(CN)c2)c(Cl)c1Cl.Cl

ED2 [1]: 1 mg/kg
ED5 [5]: 5.5 mg/kg
Structure (SMILES): Cl.NCc1cc(C(=O)c2ccc(OCCO)c(Cl)c2Cl)ccc1O
Relative amount [3]: 13%
Inhibition [7]: inactive

ED2 [1]: 10.7 mg/kg
Structure (SMILES): CCOC(=O)CCc1ccc(Oc2ccc(O)c(CN)c2)c(Cl)c1Cl.Cl

ED2 [1]: 1.22 mg/kg
Structure (SMILES): CCOC(=O)CSc1ccc(Oc2ccc(O)c(CN)c2)c(Cl)c1Cl.Cl

Reference: ChEMBL document CHEMBL1122532, “[(Aminomethyl)aryloxy]acetic acid esters. A new class of high-ceiling diuretics. 2. Modifications of the oxyacetic side chain” (J Med Chem, 1984)
